Experimental data reported in ChEMBL document CHEMBL4699413, “Structure-guided discovery of selective methionyl-tRNA synthetase inhibitors with potent activity against Trypanosoma brucei” (RSC Med Chem, 2020).

Experiments:
[1] = system: Trypanosoma brucei brucei; experiment: Antitrypanosomal activity against blood stream form of Trypanosoma brucei brucei 427 assessed as parasite growth inhibition incubated for 48 hrs by alamar blue dye based assay; assay type: functional, organism-based; details: Trypanosoma brucei, 427, 48 h
Procedure, shortened: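 Bloodstream-form BSF 427 parasites in HMI-9 with 10% heat-inactivated FBS and penicillin/streptomycin, 37 °C, 5% CO₂; 10 000 cells/well initial inoculum; serial 3-fold dilutions in triplicate; Alamar Blue read at 48 h. Pentamidine control.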

[2] = Cytotoxicity against human HepG2 cells assessed as reduction in cell viability after 48 hrs by alamar blue dye based assay
[3] = Cytotoxicity against human WIL2-NS cells assessed as reduction in cell viability after 48 hrs by alamar blue dye based assay
Procedure, shortened: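 CRL-8155 lymphocytic cells in RPMI with 10% heat-inactivated FBS, 2 mM L-glutamine, 0.4 mM sodium pyruvate, penicillin/streptomycin, 37 °C, 5% CO₂; 30 000 cells/well; quadruplicate serial 3-fold dilutions from 50 µM (or 25 µM); AlamarBlue at 48 h, 50 µM quinacrine as background; percent inhibition versus untreated wells; single experiment.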

[4] = system: mitochondrial MetRS (mitochondrial protein synthesis); experiment: Selectivity index, ratio of EC50 for inhibition of mitochondrial MetRS-mediated mitochondrial protein synthesis in human HepG2 cells to EC50 for antitrypanosomal activity against blood stream form of Trypanosoma brucei brucei 427; assay type: toxicity, cell-based; details: read-out: Ratio EC50
[5] = Ratio of drug level in brain to plasma in Swiss Webster mouse at 5 mg/kg, ip measured after 60 mins by LC-MS analysis; assay type: ADME, organism-based; details: 1 h
Procedure, shortened: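 Swiss Webster mice, triplicate, 5 mg kg⁻¹ IP in 7% Tween80, 5% DMSO, 3% EtOH in saline; plasma and brain collected 1 h post-dose; brain homogenized in water, extracts measured by LC-MS/MS; brain levels corrected for 3% v/w blood content.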

[6] = target: T1, Methionine--tRNA ligase, mitochondrial (Homo sapiens, UniProt Q96GW9); experiment: Inhibition of mitochondrial MetRS-mediated mitochondrial protein synthesis in human HepG2 cells measured after 6 days by ELISA; assay type: cell-based
T1 sequence (Q96GW9 whole entry): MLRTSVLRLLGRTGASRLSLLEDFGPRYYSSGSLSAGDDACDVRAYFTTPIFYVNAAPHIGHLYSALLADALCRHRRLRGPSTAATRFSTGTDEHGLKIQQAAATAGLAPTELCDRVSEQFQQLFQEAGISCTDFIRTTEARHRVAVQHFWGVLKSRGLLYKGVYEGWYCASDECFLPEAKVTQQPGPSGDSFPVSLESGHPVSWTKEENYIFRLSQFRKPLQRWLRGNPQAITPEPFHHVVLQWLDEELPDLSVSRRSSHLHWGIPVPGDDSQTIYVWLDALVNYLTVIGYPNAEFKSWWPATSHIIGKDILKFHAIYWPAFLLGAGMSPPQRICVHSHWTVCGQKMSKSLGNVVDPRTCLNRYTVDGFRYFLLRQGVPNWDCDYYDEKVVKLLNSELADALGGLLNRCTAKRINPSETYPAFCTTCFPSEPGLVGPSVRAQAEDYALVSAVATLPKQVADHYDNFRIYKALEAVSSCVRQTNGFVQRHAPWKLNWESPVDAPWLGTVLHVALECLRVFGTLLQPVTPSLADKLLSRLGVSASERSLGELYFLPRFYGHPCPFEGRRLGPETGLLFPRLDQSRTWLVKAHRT
Procedure, shortened: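 HepG2 seeded 6000 cells/well on collagen-coated plates, grown 24 h in DMEM/F12 with 10% FBS, pyruvate, antibiotics; then serial 3-fold dilutions from 25 µM in duplicate, 6 days at 37 °C, medium with compound refreshed every 48 h; paraformaldehyde-fixed, COX-1 quantified by in-cell ELISA. Chloramphenicol control.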

CCn1c(Cc2ccc(Cl)cc2Cl)cn(Cc2nc3c(Cl)cccc3[nH]2)c1=O
EC50 [1]: 0.21 µM
CC50 at 48 h [2]: > 50 µM
CC50 at 48 h [3]: > 50 µM

CC(C)n1c(Cc2ccc(Cl)cc2Cl)cn(Cc2nc3nc(F)ccc3[nH]2)c1=O
EC50 [1]: 0.0023 µM
CC50 at 48 h [2]: > 50 µM
CC50 at 48 h [3]: > 50 µM

CCn1c(Cc2ccc(Cl)cc2Cl)cn(Cc2nc3cc(C(F)(F)F)ccc3[nH]2)c1=O
EC50 [1]: > 2 µM
CC50 at 48 h [2]: > 50 µM
CC50 at 48 h [3]: > 50 µM

COc1ccc(Cc2cn(Cc3nc4nc(Cl)ccc4[nH]3)c(=O)n2CC(F)F)c(Cl)c1
EC50 [1]: 0.0036 µM
CC50 at 48 h [2]: > 50 µM
CC50 at 48 h [3]: > 50 µM

O=c1n(Cc2nc3nc(Cl)ccc3[nH]2)cc(Cc2ccc(Cl)cc2Cl)n1CC(F)F
selectivity ratio [4]: 143
EC50 [1]: 0.003 µM
BPR [5]: 0%
CC50 at 48 h [2]: > 50 µM
EC50 [6]: 0.43 µM
CC50 at 48 h [3]: > 50 µM

COc1ccc(-c2nccn3c(=O)n(Cc4nc5nc(Cl)ccc5[nH]4)cc23)c(Cl)c1
EC50 [1]: 0.031 µM
CC50 at 48 h [2]: > 50 µM
CC50 at 48 h [3]: > 50 µM

FC(F)(F)c1ccc(-c2cccc3nc(Cc4nc5nc(Cl)ccc5[nH]4)cn23)c(Cl)c1
EC50 [1]: 1.78 µM

CCn1c(Cc2ccc(Cl)cc2Cl)cn(Cc2nc3ccccc3[nH]2)c1=O
EC50 [1]: 0.04 µM
CC50 at 48 h [2]: > 50 µM
CC50 at 48 h [3]: > 50 µM

O=c1n(Cc2nc3nc(F)ccc3[nH]2)cc(Cc2ccc(Cl)cc2Cl)n1C1CCOCC1
EC50 [1]: 0.0058 µM
CC50 at 48 h [2]: > 50 µM
CC50 at 48 h [3]: > 50 µM

CCOc1ccc(-c2cccc3nc(Cc4nc5nc(Cl)ccc5[nH]4)cn23)c(Cl)c1
EC50 [1]: 1.9 µM

CCn1c(Cc2ccc(Cl)cc2Cl)cn(Cc2nc3cnccc3[nH]2)c1=O
EC50 [1]: 0.39 µM
CC50 at 48 h [2]: > 50 µM
CC50 at 48 h [3]: > 50 µM

COc1ccc(-c2cccn3cc(Cc4nc5nc(Cl)ccc5[nH]4)nc23)c(Cl)c1
EC50 [1]: > 2 µM

CCn1c(Cc2ccc(Cl)cc2Cl)cn(Cc2nc3cc(C)ccc3[nH]2)c1=O
EC50 [1]: 0.11 µM
CC50 at 48 h [2]: > 50 µM
CC50 at 48 h [3]: > 50 µM

CCn1c(Cc2ccc(Cl)cc2Cl)cn(Cc2nc3ccccc3o2)c1=O
EC50 [1]: > 2 µM
CC50 at 48 h [2]: > 50 µM
CC50 at 48 h [3]: > 50 µM

CCn1c(Cc2ccc(Cl)cc2Cl)cn(Cc2nc3cc(Cl)c(Cl)cc3[nH]2)c1=O
EC50 [1]: 0.66 µM
CC50 at 48 h [2]: 31.3 µM
CC50 at 48 h [3]: 31.6 µM

CCn1c(Cc2ccc(Cl)cc2Cl)cn(Cc2nc3c(F)cccc3[nH]2)c1=O
EC50 [1]: 0.031 µM
CC50 at 48 h [2]: > 50 µM
CC50 at 48 h [3]: 45 µM

Clc1ccc(-c2cccc3nc(Cc4nc5nc(Cl)ccc5[nH]4)cn23)c(Cl)c1
EC50 [1]: 0.064 µM
CC50 at 48 h [2]: 43.2 µM
CC50 at 48 h [3]: 16.1 µM

CCCn1c(Cc2ccc(Cl)cc2Cl)cn(Cc2nc3nc(Cl)ccc3[nH]2)c1=O
EC50 [1]: ≤ 0.0009 µM
CC50 at 48 h [2]: 26.4 µM
CC50 at 48 h [3]: 37.8 µM

CCn1c(Cc2ccc(OC)cc2Cl)cn(Cc2nc3nc(Cl)ccc3[nH]2)c1=O
selectivity ratio [4]: 39
EC50 [1]: 0.001 µM
BPR [5]: 0%
CC50 at 48 h [2]: > 50 µM
EC50 [6]: 0.039 µM
CC50 at 48 h [3]: > 50 µM

COc1ccc(-c2cccc3nc(Cc4nc5nc(F)ccc5[nH]4)cn23)c(Cl)c1
EC50 [1]: 0.059 µM
CC50 at 48 h [2]: > 50 µM
CC50 at 48 h [3]: 15.7 µM

CCCn1c(Cc2ccc(Cl)cc2Cl)cn(Cc2nc3nc(F)ccc3[nH]2)c1=O
selectivity ratio [4]: 38
EC50 [1]: 0.0051 µM
BPR [5]: 5.5%
CC50 at 48 h [2]: > 50 µM
EC50 [6]: 0.195 µM
CC50 at 48 h [3]: > 50 µM

Clc1cc(Cl)cc(-c2cccc3nc(Cc4nc5nc(Cl)ccc5[nH]4)cn23)c1
EC50 [1]: 0.196 µM

O=c1n(Cc2nc3nc(F)ccc3[nH]2)cc(Cc2ccc(Cl)cc2Cl)n1CC1CCOCC1
EC50 [1]: 0.003 µM
CC50 at 48 h [2]: > 50 µM
CC50 at 48 h [3]: > 50 µM

O=c1n(Cc2nc3nc(F)ccc3[nH]2)cc(Cc2ccc(Cl)cc2Cl)n1C1CCCCC1
EC50 [1]: 0.016 µM
CC50 at 48 h [2]: 33.2 µM
CC50 at 48 h [3]: 30.4 µM

O=c1n(Cc2nc3nc(F)ccc3[nH]2)cc(Cc2ccc(Cl)cc2Cl)n1CC(F)F
selectivity ratio [4]: 30
EC50 [1]: 0.0059 µM
BPR [5]: 0%
CC50 at 48 h [2]: > 50 µM
EC50 [6]: 0.175 µM
CC50 at 48 h [3]: 33.3 µM

CCn1c(Cc2ccc(Cl)cc2Cl)cn(Cc2nc3c(F)c(F)ccc3[nH]2)c1=O
EC50 [1]: 0.026 µM
CC50 at 48 h [2]: 40.6 µM
CC50 at 48 h [3]: 41 µM

CCn1c(Cc2ccc(Cl)cc2Cl)cn(Cc2nc3nc(F)ccc3[nH]2)c1=O
selectivity ratio [4]: 85
EC50 [1]: 0.0034 µM
BPR [5]: 0.1%
CC50 at 48 h [2]: > 50 µM
EC50 [6]: 0.29 µM
CC50 at 48 h [3]: > 50 µM

COc1ccc(-c2cccc3nc(Cc4nc5nc(Cl)ccc5[nH]4)cn23)c(Cl)c1
EC50 [1]: 0.024 µM
CC50 at 48 h [2]: > 50 µM
CC50 at 48 h [3]: 13 µM

CCn1c(Cc2ccc(Cl)cc2Cl)cn(Cc2nc3ncccc3[nH]2)c1=O
EC50 [1]: 0.017 µM
CC50 at 48 h [2]: > 50 µM
CC50 at 48 h [3]: > 50 µM

Cc1ccc(-c2cccc3nc(Cc4nc5nc(Cl)ccc5[nH]4)cn23)c(Cl)c1
EC50 [1]: > 2 µM

CCn1c(Cc2ccc(Cl)cc2Cl)cn(Cc2nc3nc(Cl)ccc3[nH]2)c1=O
selectivity ratio [4]: 26
EC50 [1]: 0.0016 µM
BPR [5]: 9.6%
CC50 at 48 h [2]: > 50 µM
EC50 [6]: 0.042 µM
CC50 at 48 h [3]: > 50 µM

O=c1n(Cc2nc3nc(F)ccc3[nH]2)cc(Cc2ccc(Cl)cc2Cl)n1CC1(O)CCOCC1
EC50 [1]: 0.0046 µM
CC50 at 48 h [2]: > 50 µM
CC50 at 48 h [3]: > 50 µM

CCn1c(Cc2ccc(Cl)cc2Cl)cn(Cc2nc3cc(Cl)ccc3[nH]2)c1=O
EC50 [1]: 0.069 µM
CC50 at 48 h [2]: 45.3 µM
CC50 at 48 h [3]: 27.1 µM

CCn1c(Cc2ccc(Cl)cc2Cl)cn(Cc2nc3c(Cl)cc(Cl)cc3[nH]2)c1=O
EC50 [1]: 1.6 µM
CC50 at 48 h [2]: 43.7 µM
CC50 at 48 h [3]: 38.2 µM

COc1ccc(-c2cncc3nc(Cc4nc5nc(Cl)ccc5[nH]4)cn23)c(Cl)c1
EC50 [1]: 0.032 µM
CC50 at 48 h [2]: > 50 µM
CC50 at 48 h [3]: > 50 µM

CCn1c(Cc2ccc(Cl)cc2Cl)cn(Cc2nc3cc(Cl)c(F)cc3[nH]2)c1=O
EC50 [1]: 0.22 µM
CC50 at 48 h [2]: 29.8 µM
CC50 at 48 h [3]: 20.9 µM

O=C(N[C@H](CO)[C@H](O)c1ccc([N+](=O)[O-])cc1)C(Cl)Cl [CHLORAMPHENICOL]
EC50 [6]: 7.9 µM

N=C(N)c1ccc(OCCCCCOc2ccc(C(=N)N)cc2)cc1 [PENTAMIDINE]
EC50 [1]: 0.0017 µM

CCN(CC)CCCC(C)Nc1c2ccc(Cl)cc2nc2ccc(OC)cc12 (stereo not given) [QUINACRINE]
CC50 at 48 h [2]: 7.6 µM
CC50 at 48 h [3]: 4.8 µM
